The subject of series [1] is COLO 205. As to the kind of experiment: Cytotoxicity against human COLO205 cells. Type of series: functional, cell-based.
Series [2] in a line: Selectivity for Aurora A over Aurora B.
The subject of series [3] is HCT-116. As to the kind of experiment: Cytotoxicity against human HCT116 cells after 5 days by celltiter-glo assay. Type of series: functional, cell-based. The note with it: HCT-116, 120 h.
In series [4] the test system is MCF7. As to the kind of experiment: Cytotoxicity against human MCF7 cells. Type of series: functional, cell-based.
Series [5] concerns the target T1, Aurora kinase A (Homo sapiens, UniProt O14965).
T1 sequence (O14965 whole entry): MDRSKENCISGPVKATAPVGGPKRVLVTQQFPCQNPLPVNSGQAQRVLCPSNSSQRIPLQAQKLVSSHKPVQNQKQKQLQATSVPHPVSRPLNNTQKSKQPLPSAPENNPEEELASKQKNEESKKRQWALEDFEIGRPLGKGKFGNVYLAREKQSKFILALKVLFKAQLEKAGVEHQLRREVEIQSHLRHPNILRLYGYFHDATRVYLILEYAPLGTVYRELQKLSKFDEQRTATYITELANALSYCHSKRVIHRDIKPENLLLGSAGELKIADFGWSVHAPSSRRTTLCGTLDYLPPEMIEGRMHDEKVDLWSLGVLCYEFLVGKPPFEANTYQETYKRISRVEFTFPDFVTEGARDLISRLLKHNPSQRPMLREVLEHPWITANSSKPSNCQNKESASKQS
The series can be described thus: Inhibition of Aurora A by ELISA. The essentials: (§1)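 ELISA on plates coated with GST fusion carrying histone H3 residues 1-15, blocked with 1 mg/mL I-block. Aurora-A or Aurora-B kinase reacted with compound and 30 μM ATP in kinase buffer with 1 μg/mL I-block; stopped after 40 min with 25 mM EDTA. Phosphorylation read with anti-phospho-histone H3 (Ser10) 6G3 mAb. IC50 from triplicate averages.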

The target of series [6] is Aurora kinase B (Homo sapiens, UniProt Q96GD4). The series can be described thus: Inhibition of Aurora B by ELISA. The procedure, abridged: as §1
Series [7] deals with Cytochrome P450 3A4 (Homo sapiens, UniProt P08684). As to the kind of experiment: Inhibition of CYP3A4. Type of series: ADME.
Series [8] has as its target Cytochrome P450 2D6 (Homo sapiens, UniProt P10635). The series can be described thus: Inhibition of CYP2D6. Format: ADME.
The target of series [9] is Cytochrome P450 2C9 (Homo sapiens, UniProt P11712). The series can be described thus: Inhibition of CYP2C9. Type of series: ADME.
The nature of series [10]: Aqueous solubility of the compound. The note with it: buffer. Type of series: physicochemical.
Series [11] has as its target hERG (KCNH2) (Homo sapiens, UniProt Q12809). The series can be described thus: Inhibition of human ERG at 10 uM.
Series [12] is described as follows: Clearance in rat hepatocytes measured per 10^6 cells. Type of series: ADME, cell-based, Liver, Hepatocyte.
A short description of series [13]: Clearance in mouse microsome measured per mg of protein. Format: ADME, Liver. Particulars: microsomes.
Series [14] is described as follows: Clearance in human microsome measured per mg of protein. Type of series: ADME. The note with it: microsomes.
The test system of series [15] is MCF7. As to the kind of experiment: Induction of cell cycle arrest in human MCF7 cells assessed as accumulation at G2/M phase at 10 uM after 24 hrs by immunostaining. Type of series: functional, cell-based.

31 molecules from ChEMBL document CHEMBL1649093, “Phthalazinone pyrazoles as potent, selective, and orally bioavailable inhibitors of Aurora-A kinase” (J Med Chem, 2011) can be followed below.

≈ marks a conversion by molar mass, not a printed value. Calls of active or inactive are those of the source. The rule behind the calls is not given here. Some results are limits rather than exact numbers.

Cytochrome P450 3A4, sequence (P08684 whole entry): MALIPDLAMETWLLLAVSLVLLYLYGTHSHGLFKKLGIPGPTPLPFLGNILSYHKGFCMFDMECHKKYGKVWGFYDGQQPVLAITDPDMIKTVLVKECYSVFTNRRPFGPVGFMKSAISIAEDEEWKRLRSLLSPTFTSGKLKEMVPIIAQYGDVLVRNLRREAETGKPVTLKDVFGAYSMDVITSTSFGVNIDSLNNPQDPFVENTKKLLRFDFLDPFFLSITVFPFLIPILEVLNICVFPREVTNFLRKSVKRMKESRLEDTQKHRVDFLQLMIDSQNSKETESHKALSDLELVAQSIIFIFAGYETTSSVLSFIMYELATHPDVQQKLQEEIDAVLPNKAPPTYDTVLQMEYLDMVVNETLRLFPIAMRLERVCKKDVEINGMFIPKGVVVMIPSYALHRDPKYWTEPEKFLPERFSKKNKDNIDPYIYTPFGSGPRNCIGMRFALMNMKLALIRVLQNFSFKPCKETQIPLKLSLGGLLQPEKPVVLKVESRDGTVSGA
Cytochrome P450 2C9, sequence (P11712 whole entry): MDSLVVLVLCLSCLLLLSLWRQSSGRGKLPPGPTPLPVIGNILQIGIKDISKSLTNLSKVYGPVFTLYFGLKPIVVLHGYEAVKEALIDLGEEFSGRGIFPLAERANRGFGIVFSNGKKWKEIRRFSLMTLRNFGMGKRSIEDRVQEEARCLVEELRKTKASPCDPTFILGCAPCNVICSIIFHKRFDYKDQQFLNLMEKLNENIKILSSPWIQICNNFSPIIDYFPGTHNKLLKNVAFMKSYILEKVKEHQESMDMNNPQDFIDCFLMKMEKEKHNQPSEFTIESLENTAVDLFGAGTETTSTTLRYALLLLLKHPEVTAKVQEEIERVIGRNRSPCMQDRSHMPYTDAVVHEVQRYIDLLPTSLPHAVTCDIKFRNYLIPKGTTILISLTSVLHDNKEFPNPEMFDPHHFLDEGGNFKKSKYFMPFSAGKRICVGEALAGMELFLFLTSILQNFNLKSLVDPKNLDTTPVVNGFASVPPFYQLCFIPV
Aurora kinase B, sequence (Q96GD4 whole entry): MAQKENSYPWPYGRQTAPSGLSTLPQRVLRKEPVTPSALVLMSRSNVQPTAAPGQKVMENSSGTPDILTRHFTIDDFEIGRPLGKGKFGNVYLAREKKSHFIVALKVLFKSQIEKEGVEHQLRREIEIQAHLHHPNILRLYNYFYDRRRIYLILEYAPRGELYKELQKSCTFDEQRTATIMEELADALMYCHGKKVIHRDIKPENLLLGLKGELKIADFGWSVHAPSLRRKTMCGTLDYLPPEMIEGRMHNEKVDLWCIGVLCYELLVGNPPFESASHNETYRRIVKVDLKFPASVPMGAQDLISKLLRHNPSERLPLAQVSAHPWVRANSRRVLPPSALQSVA
Cytochrome P450 2D6, sequence (P10635 whole entry): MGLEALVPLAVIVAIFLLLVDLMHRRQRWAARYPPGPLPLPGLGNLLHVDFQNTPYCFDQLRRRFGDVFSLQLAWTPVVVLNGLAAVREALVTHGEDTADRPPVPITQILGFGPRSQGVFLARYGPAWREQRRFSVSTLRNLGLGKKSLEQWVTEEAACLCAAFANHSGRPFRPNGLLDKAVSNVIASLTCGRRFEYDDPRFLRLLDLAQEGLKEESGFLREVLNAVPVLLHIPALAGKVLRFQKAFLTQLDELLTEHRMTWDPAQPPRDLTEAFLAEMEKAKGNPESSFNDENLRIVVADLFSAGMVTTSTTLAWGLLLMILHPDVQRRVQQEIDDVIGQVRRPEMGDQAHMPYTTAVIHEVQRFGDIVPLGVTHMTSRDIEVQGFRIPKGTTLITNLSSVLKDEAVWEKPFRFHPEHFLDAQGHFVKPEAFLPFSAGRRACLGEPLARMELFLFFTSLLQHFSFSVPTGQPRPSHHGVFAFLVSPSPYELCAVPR
hERG (KCNH2), sequence (Q12809 whole entry): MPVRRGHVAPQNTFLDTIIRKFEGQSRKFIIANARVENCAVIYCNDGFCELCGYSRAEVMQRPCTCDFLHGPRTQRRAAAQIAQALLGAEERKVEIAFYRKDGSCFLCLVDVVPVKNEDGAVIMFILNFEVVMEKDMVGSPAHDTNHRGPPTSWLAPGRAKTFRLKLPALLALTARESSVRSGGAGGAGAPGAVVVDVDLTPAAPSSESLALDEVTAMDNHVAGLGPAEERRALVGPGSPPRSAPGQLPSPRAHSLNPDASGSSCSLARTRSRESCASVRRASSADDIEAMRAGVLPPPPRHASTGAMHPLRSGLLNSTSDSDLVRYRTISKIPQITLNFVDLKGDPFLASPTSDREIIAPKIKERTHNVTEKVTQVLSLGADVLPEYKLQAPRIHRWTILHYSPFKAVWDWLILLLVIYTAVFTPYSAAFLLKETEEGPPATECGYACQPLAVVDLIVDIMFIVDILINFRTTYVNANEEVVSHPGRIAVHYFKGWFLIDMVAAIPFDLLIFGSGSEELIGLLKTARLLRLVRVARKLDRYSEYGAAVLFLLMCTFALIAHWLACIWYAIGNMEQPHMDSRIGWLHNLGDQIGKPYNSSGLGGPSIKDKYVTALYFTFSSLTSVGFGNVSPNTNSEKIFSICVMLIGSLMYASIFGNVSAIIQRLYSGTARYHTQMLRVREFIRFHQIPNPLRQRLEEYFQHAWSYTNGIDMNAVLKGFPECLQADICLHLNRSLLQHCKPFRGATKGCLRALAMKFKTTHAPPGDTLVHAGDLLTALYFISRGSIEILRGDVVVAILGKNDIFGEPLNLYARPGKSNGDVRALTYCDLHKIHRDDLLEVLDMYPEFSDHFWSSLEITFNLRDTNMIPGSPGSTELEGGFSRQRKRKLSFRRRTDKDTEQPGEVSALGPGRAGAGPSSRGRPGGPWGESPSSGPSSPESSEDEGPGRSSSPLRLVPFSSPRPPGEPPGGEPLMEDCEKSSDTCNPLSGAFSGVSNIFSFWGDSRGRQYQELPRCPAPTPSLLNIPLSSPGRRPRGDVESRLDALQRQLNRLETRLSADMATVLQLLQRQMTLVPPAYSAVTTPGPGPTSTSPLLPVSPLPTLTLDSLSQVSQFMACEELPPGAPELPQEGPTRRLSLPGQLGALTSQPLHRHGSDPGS

With `COc1cccc(Cn2nc(Nc3cc(C)[nH]n3)c3ccccc3c2=O)c1`, the 50% inhibitory concentration (IC50) was 3.6 µM in [1]; 0.66 µM in series [3]; over 30 µM in series [4]; 0.036 µM in series [5]; 28 µM in series [6]. Also, the Selectivity ratio in series [2] was over 1000.

As for `Cc1ccc(-n2nc(Nc3cc[nH]n3)c3ccccc3c2=O)cc1`, the Selectivity ratio in series [2] was over 1000. Further, in series [5], half-maximal inhibition (IC50) required 1 µM.

With `Cc1cc(Nc2nn(-c3ccc(Cl)cc3)c(=O)c3ccccc23)n[nH]1`, the IC50 in [1] is 2.2 µM; in series [3] it was 0.82 µM; in series [4], 11.4 µM; in [5], 0.093 µM; in series [6], over 100 µM. For the same molecule, in series [2], the Selectivity ratio is over 1000.

As for `Cc1cc(Nc2nn(C(C)C)c(=O)c3ccccc23)n[nH]1`, the half-maximal inhibitory concentration (IC50) was 1.7 µM in [1]; over 50 µM in [7]; 0.4 µM in series [3]; over 50 µM in series [8]; 1.6 µM in series [4]; over 50 µM in [9]. In addition, the figures for the concentration for half-maximal inhibition (IC50) in series [5] and in series [6] were 0.035 µM and 30 µM, respectively. In addition, the Selectivity ratio in series [2] is over 1000. The same molecule displayed a solubility in series [10] of 7 µg/mL (≈ 24.7 µM).

For the molecule `CC(=O)Nc1ccc(Cn2nc(Nc3cc[nH]n3)c3ccccc3c2=O)cc1`, the values for the IC50 in [3], in [4] and in [6] were over 30 µM, over 30 µM and 34 µM, respectively.

As for `Cc1cc(Nc2nn(CC(F)(F)F)c(=O)c3ccccc23)n[nH]1`, the Selectivity ratio in [2] is over 1000. For the same molecule, the IC50 in series [3] stood at 1.8 µM; in series [4] it was 4.5 µM; in series [5], 0.066 µM; in [6], 15 µM.

Consider `Cc1cc(Nc2nn(C)c(=O)c3ccccc23)n[nH]1`, for which the IC50 is over 30 µM in [1]; 5.2 µM in series [3]; over 30 µM in series [4]; 0.27 µM in series [5]; 17 µM in [6].

Regarding `Cc1cc(Nc2nn(Cc3csc(C)n3)c(=O)c3ccccc23)n[nH]1`, the IC50 is over 30 µM in series [1]; 4.18 µM in series [3]; over 30 µM in series [4]; 0.12 µM in [5]; 24 µM in [6].

`COc1cccc(C(=O)Cn2nc(Nc3cc(C)[nH]n3)c3ccccc3c2=O)c1`: the IC50 was over 30 µM in series [1]; 2.7 µM in series [3]; over 30 µM in series [4]; 0.1 µM in series [5]; 67 µM in series [6]. Moreover, the Selectivity ratio in series [2] is over 1000.

In the case of `Cc1cc(Nc2nn(Cc3cccnc3)c(=O)c3ccccc23)n[nH]1`, the IC50 in [1] stood at 4.1 µM; in series [3], 2.9 µM; in series [4], 13.4 µM; in [5] it was 0.017 µM; in series [6], 12.7 µM.

Take `Cc1cc(Nc2n[nH]c(=O)c3ccccc23)n[nH]1`: the Selectivity ratio in series [2] is over 1000. Also, the IC50 was determined as 0.65 µM in series [5] and 22 µM in [6].

`Cc1cc(Nc2nn(-c3ccccc3)c(=O)c3ccccc23)n[nH]1`: the IC50 in series [7], in series [8] and in series [9] was over 50 µM each time. Besides, the inhibition at 10 µM in [11] worked out at 20%. Moreover, in series [12], the hepatocyte CLint came out at 2.3 µL/min/1e6 cells. The microsomal CLint in series [13] is 15.7 µL/min/mg. The amount in solution in series [10] (solubility) came to 1.2 µg/mL (≈ 3.78 µM).

Consider `Cc1cc(Nc2nn(Cc3ccncc3)c(=O)c3ccccc23)n[nH]1`, for which the IC50 in series [1] was 13 µM; in [3] it was 20.2 µM; in series [4], over 30 µM; in series [5] it was 0.27 µM; in series [6], 27 µM.

Consider `Cc1cc(Nc2nn(Cc3ccccc3)c(=O)c3ccccc23)n[nH]1`, for which the microsomal CLint in series [14] is 7.4 µL/min/mg; in [13], 28 µL/min/mg. The IC50 in [1] is 4.4 µM; in series [7], over 50 µM; in [3], 1.5 µM; in series [8], over 50 µM; in series [4] it was 12.6 µM; in series [9] it was 42 µM. In addition, the IC50 in series [6] is over 100 µM. In [2], the Selectivity ratio is over 1000. Further, the outcome in series [15] was Active. Further, in series [12], the hepatocyte CLint was 2.4 µL/min/1e6 cells. In series [10], this molecule came in with a solubility of 1.9 µg/mL (≈ 5.73 µM).

Regarding `Cc1cc(Nc2nn(Cc3cc(F)cc(F)c3)c(=O)c3ccccc23)n[nH]1`, the concentration for half-maximal inhibition (IC50) is 2.3 µM in series [1]; 0.5 µM in series [3]; 2.6 µM in series [4]; 0.049 µM in [5]; over 100 µM in series [6]. Also, in series [2], the Selectivity ratio was over 1000.

For `Cc1cc(Nc2nn(CC(C)C)c(=O)c3ccccc23)n[nH]1`, the half-maximal inhibitory concentration (IC50) came to 1.1 µM in series [3], 4.2 µM in [4], 0.115 µM in [5] and 34 µM in [6].

With `CC(=O)Nc1ccc(Cn2nc(Nc3cc(C)[nH]n3)c3ccccc3c2=O)cc1`, the concentration for half-maximal inhibition (IC50) in series [1] is over 30 µM; in series [3] it was 4.2 µM; in [4], over 30 µM; in series [5], 0.093 µM; in series [6], 15 µM.

Turning to `Cc1cccc(-n2nc(Nc3cc(C)[nH]n3)c3ccccc3c2=O)c1`, the 50% inhibitory concentration (IC50) in [1] is 3.2 µM; in [3] it was 2.3 µM; in series [4], 2.9 µM; in series [5], 0.024 µM; in series [6] it was over 100 µM. In series [2], the Selectivity ratio was over 1000.

Take `Cc1ccc(-n2nc(Nc3cc(C)[nH]n3)c3ccccc3c2=O)cc1`: the IC50 in series [1] was 3.6 µM; in [3], 0.24 µM; in series [4] it was over 30 µM; in series [5], 0.023 µM; in [6], over 100 µM. Besides, the Selectivity ratio in [2] was over 1000.

Take `Cc1cc(Nc2nn(Cc3ccc([N+](=O)[O-])cc3)c(=O)c3ccccc23)n[nH]1`: the IC50 in series [3] was 1.4 µM; in series [4] it was over 30 µM; in series [5], 0.109 µM; in [6], 0.93 µM.

Regarding `Cc1cc(Nc2nn(Cc3ccc(F)cc3)c(=O)c3ccccc23)n[nH]1`, the IC50 in [1] is 17 µM; in [3], 1.4 µM; in series [4], over 30 µM; in [5], 0.014 µM; in [6] it was 69 µM. The Selectivity ratio in [2] was over 1000.

As to `COc1ccc(-n2nc(Nc3cc(C)[nH]n3)c3ccccc3c2=O)cc1`, the 50% inhibitory concentration (IC50) was 3.7 µM in [1]; 0.7 µM in series [3]; 3.6 µM in [4]; 0.029 µM in series [5]; over 100 µM in [6].

Regarding `COc1ccc(C(=O)Cn2nc(Nc3cc(C)[nH]n3)c3ccccc3c2=O)cc1`, the IC50 was over 30 µM in [1]; over 30 µM in series [3]; over 30 µM in series [4]; 0.067 µM in series [5]; over 100 µM in series [6]. In series [2], the Selectivity ratio is over 1000.

Consider `Cc1cc(Nc2nn(Cc3cc(F)ccc3F)c(=O)c3ccccc23)n[nH]1`, for which the IC50 in series [1] is 3.8 µM; in [3], 0.57 µM; in series [4], over 30 µM; in [5], 0.025 µM; in [6], over 100 µM.

For the molecule `Cc1cc(Nc2nn(CC(=O)c3ccc(C(F)(F)F)cc3)c(=O)c3ccccc23)n[nH]1`, the IC50 in series [1] was over 30 µM; in series [3], over 30 µM; in series [4] it was over 30 µM; in series [5], 0.72 µM; in series [6], over 100 µM. In series [2], the Selectivity ratio was over 1000.

For the molecule `Cc1cc(Nc2nn(Cc3ccc(S(C)(=O)=O)cc3)c(=O)c3ccccc23)n[nH]1`, the IC50 in [1] turned out to be 4.5 µM; in series [3], 1.7 µM; in [4], 4.5 µM; in series [5], 0.056 µM; in series [6], 34 µM.

With `COc1ccc(Cn2nc(Nc3cc(C)[nH]n3)c3ccccc3c2=O)cc1`, the IC50 was 4.2 µM in series [1]; 1.2 µM in series [3]; over 30 µM in [4]; 0.032 µM in [5]; 46 µM in series [6].

Regarding `Cc1cc(Nc2nn(-c3ccc(F)cc3)c(=O)c3ccccc23)n[nH]1`, the concentration for half-maximal inhibition (IC50) in series [1] was 1.6 µM; in series [3] it was 0.8 µM; in [4], 1.6 µM; in series [5], 0.037 µM; in [6], over 100 µM.

For `Cc1cc(Nc2nn(-c3ccc(C(C)(C)C)cc3)c(=O)c3ccccc23)n[nH]1`, the Selectivity ratio in series [2] was over 1000. The IC50 in series [3] is 0.06 µM; in [4], 0.78 µM; in series [5], 0.24 µM; in series [6], over 50 µM.

As to `Cc1cc(Nc2nn(CC(=O)c3ccccc3)c(=O)c3ccccc23)n[nH]1`, the IC50 in series [1] was over 30 µM; in [3] it was 5.44 µM; in [4], over 30 µM; in series [5], 0.071 µM; in series [6], over 100 µM. For the same molecule, the Selectivity ratio in [2] is over 1000.

As for `O=c1c2ccccc2c(Nc2n[nH]c3ccccc23)nn1-c1ccccc1`, the Selectivity ratio in series [2] was over 1000. Besides, in [5], it took 14 µM to reach half-maximal inhibition (IC50).
